Calls of active or inactive are those of the source. The rule behind the calls is not given here. Where a SMILES comes first, the peptide text is derived from it. Bridges are numbered along the chain shown (N, C = ends). [ ]: non-standard residue; d: D form. The star is where a group is joined. X1 = CC[C@H](C)CCCCC(=O)*; Dab = NCC[C@H](N)C(=O)O
Columns and labels:
[1] = system: Cell membrane; experiment: Disruption of cell membrane in methicillin resistant Staphylococcus aureus ATCC BAA 1556 assessed as increase in PI fluorescence intensity at MIC measured after 1 hrs by PI staining based flow cytometric analysis; type: subcellular
How it was run: (§1)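 Mid-log cells grown in Mueller Hinton broth, washed in 10 mM Tris pH 7.4, 10^7 CFU/mL, treated at MIC and 4× MIC for 1 h. Pelleted, washed, PI-stained for 15 min at 37 °C in the dark, then counted by flow cytometry for % PI-positive cells. PBS-treated cells as negative control, 10% Triton X-100 as positive control. Run in triplicate; two-tailed unpaired t-test.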

[2] = system: Staphylococcus aureus; experiment: Bactericidal activity against methicillin resistant Staphylococcus aureus ATCC BAA 1556 assessed as inhibition of bacterial growth at 4 times of MIC incubated for 3 hrs by Time kill assay; type: functional
How it was run: (§2)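 Aliquots taken every 30 min for 4 h and plated on agar for viable colony counts. Two independent experiments in triplicate.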

[3] = system: Cell membrane; experiment: Disruption of cell membrane in Escherichia coli ATCC BAA-2452 assessed as increase in PI fluorescence intensity at MIC measured after 1 hrs by PI staining based flow cytometric analysis; type: subcellular
How it was run: (§3)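 Mid-log E. coli ATCC BAA-2452 grown in Mueller Hinton broth, washed thrice and resuspended at 10^7 CFU/mL in 10 mM Tris pH 7.4. […] Controls: PBS (negative) and 10% Triton X-100 (positive). Triplicate; two-tailed unpaired t-test.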

[4] = system: Cell membrane; experiment: Disruption of cell membrane in methicillin resistant Staphylococcus aureus ATCC BAA 1556 assessed as increase in PI fluorescence intensity at 4 times of MIC measured after 1 hrs by PI staining based flow cytometric analysis; how it was run: as §1
[5] = system: Cell membrane; experiment: Disruption of cell membrane in Escherichia coli ATCC BAA-2452 assessed as increase in PI fluorescence intensity at 4 times of MIC measured after 1 hrs by PI staining based flow cytometric analysis; type: subcellular; how it was run: as §3
[6] = system: Lipid bilayer; experiment: Induction of membrane disruption in mammalian membrane mimic DOPC/cholesterol (10:1) large unilamellar vesicles assessed as induction of dye leakage at 50 ug/ml measured after 100 mins by calcein dye based analysis; type: cell membranes; conditions: dose 50.0 µg/ml
How it was run: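 LUVs loaded with calcein: DOPC/DOPG 7:3 w/w (bacterial mimic) or DOPC/cholesterol 10:1 w/w (mammalian mimic). Mixed 1:1 by volume with peptide at 5, 10, 20, 30 or 50 μg/mL. Fluorescence (ex 490/em 520 nm) read every 10 min for 100 min. Leakage expressed relative to 10% Triton X-100 lysis (100%), after subtracting liposome background. Triplicate.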

[7] = system: Escherichia coli; experiment: Bactericidal activity against […] Escherichia coli ATCC BAA 2452 assessed as inhibition of bacterial growth at 4 times of MIC incubated for 2.5 hrs by Time kill assay; type: functional; how it was run: as §2

Row | SMILES | Activity [1] | inhibition (INH) [2] | Activity [3] | Activity [4] | Activity [5] | Activity [6] | inhibition (INH) [7]
1 | CCCCCCCCCC(=O)N[C@@H](Cc1c[nH]c2ccccc12)C(=O)N[C@H](CC(N)=O)C(=O)N[C@@H](CC(=O)O)C(=O)N[C@@H]1C(=O)NCC(=O)N[C@@H](CCCN)C(=O)N[C@@H](CC(=O)O)C(=O)N[C@H](C)C(=O)N[C@@H](CC(=O)O)C(=O)NCC(=O)N[C@H](CO)C(=O)N[C@@H]([C@H](C)CC(=O)O)C(=O)N[C@@H](CC(=O)c2ccccc2N)C(=O)O[C@@H]1C | inactive | 100% | inactive | inactive | inactive | 7% | 
2 | CC[C@H](C)CCCCC(=O)N[C@@H](CCN)C(=O)N[C@H](C(=O)N[C@@H](CCN)C(=O)N[C@H]1CCNC(=O)[C@H]([C@@H](C)O)NC(=O)[C@H](CCN)NC(=O)[C@H](CCN)NC(=O)[C@H](CC(C)C)NC(=O)[C@@H](Cc2ccccc2)NC(=O)[C@H](CCN)NC1=O)[C@@H](C)O (X1-[Dab]T[Dab][Dab][Dab][dF]L[Dab][Dab]T; lactam 4-C) |  |  |  |  |  |  | 100%

From ChEMBL document CHEMBL5316289, “Structure-Based Rational Design of Small α-Helical Peptides with Broad-Spectrum Activity against Multidrug-Resistant Pathogens” (J Med Chem, 2023)
